Source: ChEMBL document CHEMBL4396879, “Conjugation of Short Peptides to Dibenzodiazepinone-Type Muscarinic Acetylcholine Receptor Ligands Determines M2R Selectivity” (J Med Chem, 2019)

Tests used:
[1] = target: T1, Muscarinic acetylcholine receptor M1 (Homo sapiens, UniProt P11229); assay: Displacement of [3H]-NMS from human muscarinic M1 receptor expressed in CHO-K9 cells after 3 hrs by microbeta2 scintillation counting method; type: cell-based
T1 sequence (P11229 whole entry): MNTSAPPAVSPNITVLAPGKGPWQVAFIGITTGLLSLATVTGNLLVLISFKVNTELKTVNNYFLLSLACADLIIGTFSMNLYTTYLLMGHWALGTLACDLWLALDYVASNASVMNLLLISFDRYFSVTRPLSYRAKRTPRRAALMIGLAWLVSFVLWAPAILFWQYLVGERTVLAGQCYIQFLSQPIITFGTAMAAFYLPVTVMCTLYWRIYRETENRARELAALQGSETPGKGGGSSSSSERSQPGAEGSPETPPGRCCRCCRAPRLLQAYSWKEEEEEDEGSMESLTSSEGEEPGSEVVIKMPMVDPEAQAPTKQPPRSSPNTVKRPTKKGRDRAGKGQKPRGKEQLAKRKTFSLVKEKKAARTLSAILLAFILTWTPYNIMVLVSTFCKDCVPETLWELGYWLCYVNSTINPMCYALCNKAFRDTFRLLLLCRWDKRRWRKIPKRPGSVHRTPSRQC
How it was run: (§1)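 [3H]NMS competition binding on intact CHO-hMxR cells in L15 medium with 1% BSA, 3 h at 22 ± 1 °C with gentle shaking. [3H]NMS was 0.2 nM (M1, M2, M3), 0.1 nM (M4) or 0.3 nM (M5). […] Cells were lysed in urea/acetic acid/Triton and counted by liquid scintillation. Ki from Cheng-Prusoff. Triplicates, ≥3 experiments.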

[2] = target: T2, Muscarinic acetylcholine receptor M2 (Homo sapiens, UniProt P08172); assay: Displacement of [3H]-NMS from human muscarinic M2 receptor expressed in CHO-K9 cells after 3 hrs by microbeta2 scintillation counting method; type: cell-based; how it was run: as §1
T2 sequence (P08172 whole entry): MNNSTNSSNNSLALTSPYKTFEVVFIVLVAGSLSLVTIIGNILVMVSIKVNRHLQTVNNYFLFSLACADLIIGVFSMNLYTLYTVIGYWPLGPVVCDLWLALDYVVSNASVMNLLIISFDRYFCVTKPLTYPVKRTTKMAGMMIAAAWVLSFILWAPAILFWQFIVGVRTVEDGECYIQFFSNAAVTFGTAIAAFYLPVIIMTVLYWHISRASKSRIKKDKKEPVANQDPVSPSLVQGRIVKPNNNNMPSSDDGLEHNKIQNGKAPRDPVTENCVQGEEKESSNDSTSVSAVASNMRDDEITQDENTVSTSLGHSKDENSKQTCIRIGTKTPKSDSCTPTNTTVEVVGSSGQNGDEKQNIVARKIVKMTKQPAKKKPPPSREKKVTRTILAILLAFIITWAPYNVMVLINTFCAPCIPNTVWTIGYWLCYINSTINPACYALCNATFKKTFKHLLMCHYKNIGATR

[3] = target: Muscarinic acetylcholine receptor M3 (Homo sapiens, UniProt P20309); assay: Displacement of [3H]-NMS from human muscarinic M3 receptor expressed in CHO-K9 cells after 3 hrs by microbeta2 scintillation counting method; type: cell-based; how it was run: as §1
Chain of Muscarinic acetylcholine receptor M3 (P20309 whole entry): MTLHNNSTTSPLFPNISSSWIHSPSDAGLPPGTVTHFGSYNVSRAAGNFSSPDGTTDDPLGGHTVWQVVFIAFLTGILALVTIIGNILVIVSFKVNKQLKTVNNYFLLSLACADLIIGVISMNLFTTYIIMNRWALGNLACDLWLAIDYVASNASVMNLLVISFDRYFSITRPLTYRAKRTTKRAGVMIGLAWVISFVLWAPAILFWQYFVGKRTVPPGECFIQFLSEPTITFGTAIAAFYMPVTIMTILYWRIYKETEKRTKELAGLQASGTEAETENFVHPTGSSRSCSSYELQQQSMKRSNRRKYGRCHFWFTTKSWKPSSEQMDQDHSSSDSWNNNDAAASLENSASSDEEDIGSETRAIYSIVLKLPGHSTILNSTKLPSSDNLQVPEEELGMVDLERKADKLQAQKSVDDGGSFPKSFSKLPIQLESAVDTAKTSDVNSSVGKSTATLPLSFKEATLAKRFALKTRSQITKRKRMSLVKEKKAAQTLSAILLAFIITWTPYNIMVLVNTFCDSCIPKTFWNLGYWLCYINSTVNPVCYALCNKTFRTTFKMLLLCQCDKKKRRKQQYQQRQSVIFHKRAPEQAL

[4] = target: T3, Muscarinic acetylcholine receptor M4 (Homo sapiens, UniProt P08173); assay: Displacement of [3H]-NMS from human muscarinic M4 receptor expressed in CHO-K9 cells after 3 hrs by microbeta2 scintillation counting method; type: cell-based; how it was run: as §1
T3 sequence (P08173 whole entry): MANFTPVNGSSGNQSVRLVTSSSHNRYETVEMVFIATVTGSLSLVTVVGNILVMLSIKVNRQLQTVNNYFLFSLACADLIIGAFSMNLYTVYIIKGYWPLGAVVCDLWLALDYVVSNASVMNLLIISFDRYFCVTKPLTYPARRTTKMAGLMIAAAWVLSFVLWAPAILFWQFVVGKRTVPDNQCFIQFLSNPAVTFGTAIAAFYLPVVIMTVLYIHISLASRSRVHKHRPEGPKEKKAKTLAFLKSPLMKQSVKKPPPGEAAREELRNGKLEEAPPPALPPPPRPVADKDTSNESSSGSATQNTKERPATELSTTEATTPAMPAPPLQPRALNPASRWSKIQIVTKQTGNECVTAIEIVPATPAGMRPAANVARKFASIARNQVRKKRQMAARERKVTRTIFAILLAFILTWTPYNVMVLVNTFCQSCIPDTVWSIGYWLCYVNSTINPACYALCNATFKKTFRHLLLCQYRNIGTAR

[5] = target: T4, Muscarinic acetylcholine receptor M5 (Homo sapiens, UniProt P08912); assay: Displacement of [3H]-NMS from human muscarinic M5 receptor expressed in CHO-K9 cells after 3 hrs by microbeta2 scintillation counting method; type: cell-based; how it was run: as §1
T4 sequence (P08912 whole entry): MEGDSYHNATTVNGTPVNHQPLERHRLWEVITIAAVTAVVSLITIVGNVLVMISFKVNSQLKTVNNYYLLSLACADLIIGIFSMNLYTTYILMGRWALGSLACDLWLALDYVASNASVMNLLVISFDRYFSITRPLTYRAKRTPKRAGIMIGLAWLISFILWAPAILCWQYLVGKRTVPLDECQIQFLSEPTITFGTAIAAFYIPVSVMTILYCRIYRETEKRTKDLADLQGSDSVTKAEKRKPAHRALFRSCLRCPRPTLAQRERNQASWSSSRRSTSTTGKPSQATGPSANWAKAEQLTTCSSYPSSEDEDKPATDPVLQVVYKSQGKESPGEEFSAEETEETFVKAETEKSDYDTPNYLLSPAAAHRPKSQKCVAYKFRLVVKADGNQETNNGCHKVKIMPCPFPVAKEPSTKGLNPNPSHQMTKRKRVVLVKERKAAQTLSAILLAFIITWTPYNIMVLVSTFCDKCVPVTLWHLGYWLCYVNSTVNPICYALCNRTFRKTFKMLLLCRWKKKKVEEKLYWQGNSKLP

[6] = target: Muscarinic acetylcholine receptors; M1 & M2 (Homo sapiens) (UniProt P11229+P08172); assay: Selectivity ratio of Ki for human muscarinic M1 receptor expressed in CHO-K9 cells to Ki for human muscarinic M2 receptor expressed in CHO-K9 cells; type: cell-based
How it was run: (§2)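 Ratio of mean Ki values. Each Ki came from an individual [3H]NMS competition experiment at the given CHO-hMxR subtype, converting IC50 to Ki by Cheng-Prusoff before averaging.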

[7] = target: T5, Muscarinic acetylcholine receptors; M2 & M3 (Homo sapiens) (UniProt P20309+P08172); assay: Selectivity ratio of Ki for human muscarinic M3 receptor expressed in CHO-K9 cells to Ki for human muscarinic M2 receptor expressed in CHO-K9 cells; type: cell-based; how it was run: as §2
T5 sequence (P20309 whole entry, looked up, one chain of several): as the sequence (P20309 whole entry) above

[8] = target: Muscarinic acetylcholine receptor M2 and M4 (Homo sapiens) (UniProt P08173+P08172); assay: Selectivity ratio of Ki for human muscarinic M4 receptor expressed in CHO-K9 cells to Ki for human muscarinic M2 receptor expressed in CHO-K9 cells; type: cell-based; how it was run: as §2
[9] = target: T6, Muscarinic acetylcholine receptor M2 and M5 (Homo sapiens) (UniProt P08172+P08912); assay: Selectivity ratio of Ki for human muscarinic M5 receptor expressed in CHO-K9 cells to Ki for human muscarinic M2 receptor expressed in CHO-K9 cells; type: cell-based; how it was run: as §2
[10] = Stability of the compound in human plasma:PBS of pH 7.4 (1:2) assessed as intact compound at 100 uM incubated for 1 hr by LC-MS analysis; type: ADME, cell-free; conditions: plasma diluted with PBS (1:2), read-out: Stability
How it was run: (§3)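 Compound added at 100 μM (from 5 mM stock in acetonitrile/0.04% TFA 3:7) to heparinized human plasma/PBS pH 7.4 (1:2 v/v) with 10 μM 1-methyl-D-tryptophan as internal standard. Incubated shaking at 37 °C in triplicate. Aliquots were EtOH/acetonitrile-precipitated and analysed by RP-HPLC at 220 nm, with recovery correction against four-point calibrations.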

[11] = Stability of the compound in human plasma used as 1:2 ratio of plasma to pH 7.4 PBS assessed as intact compound at 100 uM incubated for 6 hr […]; type: ADME, cell-free; conditions: plasma diluted with PBS (1:2), read-out: Stability
[12] = Stability of the compound in human plasma used as 1:2 ratio of plasma to pH 7.4 PBS assessed as intact compound at 100 uM incubated for 24 hr […]; type: ADME, cell-free; conditions: plasma diluted with PBS (1:2), read-out: Stability
[13] = Stability of the compound in human plasma used as 1:2 ratio of plasma to pH 7.4 PBS assessed as intact compound at 100 uM incubated for 48 hr by LC-MS analysis; type: ADME, cell-free; conditions: plasma diluted with PBS (1:2), read-out: Stability; how it was run: as §3
[14] = target: T2, Muscarinic acetylcholine receptor M2; assay: Displacement of [3H]-QNB from human muscarinic M2 receptor expressed in stable CHO-K1 cells incubated for 120 mins by radioligand competition binding assay; type: cell-based
[15] = target: T5, Muscarinic acetylcholine receptors; M2 & M3 (Homo sapiens); assay: Selectivity ratio of Ki for human muscarinic M3 receptor expressed in stable CHO-K1 cells to Ki for human muscarinic M2 receptor expressed in stable CHO-K1 cells; type: cell-based
[16] = target: T6, Muscarinic acetylcholine receptor M2 and M5 (Homo sapiens); assay: Selectivity ratio of Ki for human muscarinic M5 receptor expressed in stable CHO-K1 cells to Ki for human muscarinic M2 receptor expressed in stable CHO-K1 cells; type: cell-based

Ki [1] [nM]	Ki [2] [nM]	Ki [3] [nM]	Ki [4] [nM]	Ki [5] [nM]	Ratio Ki [6]	Ratio Ki [7]	Ratio Ki [8]	Ratio Ki [9]	remaining at 1 h, 100 µM [10] [%]	remaining at 6 h, 100 µM [11] [%]	remaining at 24 h, 100 µM [12] [%]	remaining at 48 h, 100 µM [13] [%]	Ki [14] [nM]	Ratio Ki [15]	Ratio Ki [16]	SMILES
302	22.9	1380	79.4	1350	14	59	3.7	62	–	–	–	–	–	–	–	CC(=O)N[C@@H](C)C(=O)N[C@@H](C)C(=O)NCCCCC1CCN(CC(=O)N2c3ccccc3NC(=O)c3ccccc32)CC1
22.9	1.48	776	17.4	363	15	620	11	260	> 99	> 99	> 99	83	–	–	–	CC(=O)N[C@@H](CCCNC(=N)N)C(=O)N[C@@H](CCCCN)C(=O)NCC(=O)NCCCCC1CCN(CC(=O)N2c3ccccc3NC(=O)c3ccccc32)CC1
–	–	–	–	–	–	–	–	–	–	–	–	–	2.69	172	48	Cc1ccccc1C(=O)N1CCC(N2CCC(Cc3ccc(S(=O)(=O)c4cccc(Cl)c4)cc3)CC2)CC1
2.4	0.24	61.7	1.2	295	9.6	270	5.4	1300	–	–	–	–	–	–	–	CC(=O)N[C@@H](CCC(N)=O)C(=O)N[C@@H](CC(C)C)C(=O)NCCN1CCN(CCCCC2CCN(CC(=O)N3c4ccccc4NC(=O)c4ccccc43)CC2)CC1
115	7.76	2690	89.1	427	15	350	12	56	–	–	–	–	–	–	–	CC(=O)N[C@@H](CCCCN)C(=O)N[C@@H](C)C(=O)N[C@@H](CCCNC(=N)N)C(=O)NCCCCC1CCN(CC(=O)N2c3ccccc3NC(=O)c3ccccc32)CC1
